Calls of active or inactive are those of the source. No cut-off for these calls is given here.
Key:
HCT-116 [1] = assay: Increase in p21 (waf1/cip1) protein expression in wild type p53 expressing human HCT116 cells at 10 to 40 uM by Western blot method; type: functional, cell-based
Outline: (§1)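 H1299 (p53-null), HCT116 (p53 wild type) and MDA-MB-231 (p53 mutant) cells were treated, then lysates were immunoblotted for p53, p21, PUMA and PARP. β-Actin served as loading control.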

HT-29 = assay: Potency index, ratio of IC50 for ethacrynic acid to IC50 for test compound for cytotoxic activity against human HT-29 cells assessed as inhibition of cell proliferation incubated for 72 hrs by MTT assay; type: functional
Outline: (§2)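 Index is the reference IC50 divided by the test IC50. Both IC50s were taken from MTT cell survival curves, each as mean ± SD of three independent experiments.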

MDA-MB-231 [2] = assay: Potency index, ratio of IC50 for ethacrynic acid to IC50 for test compound for cytotoxic activity against human MDA-MB-231 cells assessed as inhibition of cell proliferation incubated for 72 hrs by MTT assay; type: functional
MDA-MB-231 [3] = assay: Reduction in cellular total thiol levels in human MDA-MB-231 cells incubated for 3 hrs by Ellman's reagent based assay; type: functional, cell-based
Outline: (§3)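 Cells exposed to 0–40 µM compound for 3 h, then trypsinized. Total thiols in cell extracts were quantified with Ellman's reagent.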

MDA-MB-231 [4] = assay: Induction of cell cycle arrest in p53 mutant expressing human MDA-MB-231 cells assessed as accumulation at G2/M phase incubated for 24 hrs by propidium iodide staining based flow cytometry; type: functional
MCF7 [5] = assay: Cytotoxic activity against human MCF7 cells assessed as inhibition of cell proliferation incubated for 72 hrs by MTT assay; type: functional, cell-based; settings: MCF7, 72 h
Outline: (§4)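 MTT cell survival assay. IC50 is the concentration that inhibits tumour cell proliferation by 50%, read from cell survival curves. Values are given as mean ± SD of three independent experiments.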

HCT-116 [6] = assay: Induction of ROS generation in human HCT116 cells at 20 and 40 uM incubated for 3 hrs after pre-incubation with 3 mM NAC for 1 hr by DCFDA staining based fluorescence microscopy; type: functional, cell-based
Outline: (§5)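 After 3 h exposure at different concentrations, DCFH-DA fluorescence was imaged by fluorescence microscopy. H2O2 (25 µM) served as positive control. In some wells, cells were pretreated with 3 mM N-acetylcysteine before compound addition.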

HCT-116 [7] = assay: Induction of ROS generation in human HCT116 cells at 20 and 40 uM incubated for 3 hrs by DCFDA staining based fluorescence microscopy; type: functional, cell-based; outline: as §5
NCI-H1299 [8] = assay: Induction of cell cycle arrest in p53 deficient human H1299 cells assessed as accumulation at G2/M phase incubated for 24 hrs by propidium iodide staining based flow cytometry; type: functional
HCT-116 [9] = assay: Increase in cleaved PARP protein expression in wild type p53 expressing human HCT116 cells at 10 to 40 uM by Western blot method; type: functional, cell-based; outline: as §1
NCI-H1299 [10] = assay: Increase in PUMA protein expression in p53 deficient human H1299 cells at 10 to 40 uM by Western blot method; type: functional, cell-based; outline: as §1
HCT-116 [11] = assay: Reduction in cellular total thiol levels in human HCT116 cells at 40 uM incubated for 3 hrs by Ellman's reagent based assay; type: functional; outline: as §3
[12] = Potency index, ratio of IC50 for ethacrynic acid to IC50 for test compound for cytotoxic activity against human H1299 cells assessed as inhibition of cell proliferation incubated for 72 hrs by MTT assay; type: functional; outline: as §2
MDA-MB-231 [13] = assay: Increase in p53 protein expression in p53 mutant expressing human MDA-MB-231 cells at 10 to 40 uM by Western blot method; type: functional, cell-based; outline: as §1
[14] = Cytotoxic activity against human MCF10A cells assessed as inhibition of cell proliferation incubated for 72 hrs by MTT assay; type: cell-based; settings: mcf-10a; outline: as §4
[15] = molecular target: Glutathione S-transferase P (Homo sapiens) (UniProt P09211); assay: Inhibition of GSTP1 in human HCT116 cells assessed as reduction in GST-pi activity at 50 uM pre-incubated for 3 hrs followed by chlorodinitrobenzene and reduced glutathione addition by photometric assay; settings: HCT-116
[16] = molecular target: Glutathione S-transferase P (Homo sapiens) (UniProt P09211); assay: Inhibition of GSTP1 in human MDA-MB-231 cells assessed as reduction in GST-pi activity pre-incubated for 3 hrs followed by chlorodinitrobenzene and reduced glutathione addition by photometric assay
[17] = Cytotoxic activity against human HCT116 cells assessed as inhibition of cell proliferation incubated for 72 hrs by MTT assay; type: functional, cell-based; settings: HCT-116, 72 h; outline: as §4
[18] = molecular target: Glutathione S-transferase P (Homo sapiens) (UniProt P09211); assay: Inhibition of GSTP1 in human HCT116 cells assessed as reduction in GST-pi activity pre-incubated for 3 hrs followed by chlorodinitrobenzene and reduced glutathione addition by photometric assay; settings: HCT-116
[19] = Cytotoxic activity against human SF188 cells assessed as inhibition of cell proliferation incubated for 72 hrs by MTT assay; type: functional, cell-based; settings: SF-188, 72 h; outline: as §4
MCF7 [20] = assay: Potency index, ratio of IC50 for ethacrynic acid to IC50 for test compound for cytotoxic activity against human MCF7 cells assessed as inhibition of cell proliferation incubated for 72 hrs by MTT assay; type: functional
Mus musculus [21] = assay: Toxicity in mouse assessed as induction of diarrhea at 120 mg/kg/week for 2 weeks; type: organism-based; settings: in vivo, 336 h
Mus musculus [22] = assay: Toxicity in mouse assessed as induction of stress at 120 mg/kg/week for 2 weeks; type: organism-based; settings: in vivo, 336 h
[23] = Potency index, ratio of IC50 for ethacrynic acid to IC50 for test compound for cytotoxic activity against human GBM10 cells assessed as inhibition of cell proliferation incubated for 72 hrs by MTT assay; type: functional; outline: as §2
MDA-MB-231 [24] = assay: Cytotoxic activity against human MDA-MB-231 cells assessed as inhibition of cell proliferation incubated for 72 hrs by MTT assay; type: functional, cell-based; settings: MDA-MB-231, 72 h; outline: as §4
MDA-MB-468 [25] = assay: Potency index, ratio of IC50 for ethacrynic acid to IC50 for test compound for cytotoxic activity against human MDA-MB-468 cells assessed as inhibition of cell proliferation incubated for 72 hrs by MTT assay; type: functional
Mus musculus [26] = assay: Toxicity in mouse assessed as induction of tremors at 120 mg/kg/week for 2 weeks; type: organism-based; settings: in vivo, 336 h
NCI-H1299 [27] = assay: Reduction in cellular total thiol levels in human H1299 cells at 40 uM incubated for 3 hrs by Ellman's reagent based assay; type: functional; outline: as §3
HCT-116 [28] = assay: Increase in PUMA protein expression in wild type p53 expressing human HCT116 cells at 10 to 40 uM by Western blot method; type: functional, cell-based; outline: as §1
MDA-MB-468 [29] = assay: Cytotoxic activity against human MDA-MB-468 cells assessed as inhibition of cell proliferation incubated for 72 hrs by MTT assay; type: functional, cell-based; settings: MDA-MB-468, 72 h; outline: as §4
Mus musculus [30] = assay: Toxicity in mouse assessed as induction of weight loss at 120 mg/kg/week for 2 weeks; type: organism-based; settings: in vivo, 336 h
NCI-H1299 [31] = assay: Induction of ROS generation in human H1299 cells at 20 and 40 uM incubated for 3 hrs after pre-incubation with 3 mM NAC for 1 hr by DCFDA staining based flow cytometry; type: functional, cell-based
Outline: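 Cells were exposed for 3 h to compound, or to 25 µM H2O2 as positive control. Where indicated, 3 mM N-acetylcysteine was given 1 h before treatment. Pellets were stained with DCF-DA for 30 min, and intracellular ROS was read as fluorescence shift by flow cytometry against untreated controls.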

Glutathione S-transferase P (Homo sapiens), sequence (P09211 2-210 limits assumed): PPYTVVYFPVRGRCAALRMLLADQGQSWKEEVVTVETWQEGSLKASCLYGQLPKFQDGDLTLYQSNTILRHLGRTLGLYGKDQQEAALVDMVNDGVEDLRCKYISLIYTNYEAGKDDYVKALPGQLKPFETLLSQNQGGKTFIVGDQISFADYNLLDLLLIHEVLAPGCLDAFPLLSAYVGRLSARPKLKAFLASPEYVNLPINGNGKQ

SMILES: C=C(CC)C(=O)c1ccc(OCC(=O)N[C@@H]2[C@@H](O)[C@H](O)[C@@H](CO)O[C@H]2O)c(Cl)c1Cl
- Activity (HCT-116 [1]): Active
- Ratio IC50 (HT-29): 3
- Ratio IC50 (MDA-MB-231 [2]): 3
- Activity (MDA-MB-231 [3]): Dose-dependent effect
- Activity (MDA-MB-231 [4]): Dose-dependent effect
- IC50 (MCF7 [5]): 10.1 µM
- Activity (HCT-116 [6]): inactive
- Activity (HCT-116 [7]): Active
- Activity (NCI-H1299 [8]): Dose-dependent effect
- Activity (HCT-116 [9]): Active
- Activity (NCI-H1299 [10]): Active
- Imax (HCT-116 [11]): 58%
- Ratio IC50 [12]: 3
- Activity (MDA-MB-231 [13]): Active
- Activity [14]: Non-toxic
- Imax [15]: 60%
- Activity [16]: Dose-dependent effect
- IC50 [17]: 10.3 µM
- Activity [18]: Dose-dependent effect
- IC50 [19]: 12.3 µM
- Ratio IC50 (MCF7 [20]): 3
- Activity (Mus musculus [21]): Non-toxic
- Activity (Mus musculus [22]): Non-toxic
- Ratio IC50 [23]: 3
- IC50 (MDA-MB-231 [24]): 12.2 µM
- Ratio IC50 (MDA-MB-468 [25]): 3
- Activity (Mus musculus [26]): Non-toxic
- Imax (NCI-H1299 [27]): 58%
- Activity (HCT-116 [28]): Active
- IC50 (MDA-MB-468 [29]): 18.4 µM
- Activity (Mus musculus [30]): Non-toxic
- Activity (NCI-H1299 [31]): inactive
